Experimental data pooled from the literature.
Each line is one published result; the experiments were not run side by side.
Target: Mitogen-activated protein kinase kinase kinase 5 (MAP3K5, Homo sapiens, UniProt Q99683)
Residues used in one study (Q99683 1-1374): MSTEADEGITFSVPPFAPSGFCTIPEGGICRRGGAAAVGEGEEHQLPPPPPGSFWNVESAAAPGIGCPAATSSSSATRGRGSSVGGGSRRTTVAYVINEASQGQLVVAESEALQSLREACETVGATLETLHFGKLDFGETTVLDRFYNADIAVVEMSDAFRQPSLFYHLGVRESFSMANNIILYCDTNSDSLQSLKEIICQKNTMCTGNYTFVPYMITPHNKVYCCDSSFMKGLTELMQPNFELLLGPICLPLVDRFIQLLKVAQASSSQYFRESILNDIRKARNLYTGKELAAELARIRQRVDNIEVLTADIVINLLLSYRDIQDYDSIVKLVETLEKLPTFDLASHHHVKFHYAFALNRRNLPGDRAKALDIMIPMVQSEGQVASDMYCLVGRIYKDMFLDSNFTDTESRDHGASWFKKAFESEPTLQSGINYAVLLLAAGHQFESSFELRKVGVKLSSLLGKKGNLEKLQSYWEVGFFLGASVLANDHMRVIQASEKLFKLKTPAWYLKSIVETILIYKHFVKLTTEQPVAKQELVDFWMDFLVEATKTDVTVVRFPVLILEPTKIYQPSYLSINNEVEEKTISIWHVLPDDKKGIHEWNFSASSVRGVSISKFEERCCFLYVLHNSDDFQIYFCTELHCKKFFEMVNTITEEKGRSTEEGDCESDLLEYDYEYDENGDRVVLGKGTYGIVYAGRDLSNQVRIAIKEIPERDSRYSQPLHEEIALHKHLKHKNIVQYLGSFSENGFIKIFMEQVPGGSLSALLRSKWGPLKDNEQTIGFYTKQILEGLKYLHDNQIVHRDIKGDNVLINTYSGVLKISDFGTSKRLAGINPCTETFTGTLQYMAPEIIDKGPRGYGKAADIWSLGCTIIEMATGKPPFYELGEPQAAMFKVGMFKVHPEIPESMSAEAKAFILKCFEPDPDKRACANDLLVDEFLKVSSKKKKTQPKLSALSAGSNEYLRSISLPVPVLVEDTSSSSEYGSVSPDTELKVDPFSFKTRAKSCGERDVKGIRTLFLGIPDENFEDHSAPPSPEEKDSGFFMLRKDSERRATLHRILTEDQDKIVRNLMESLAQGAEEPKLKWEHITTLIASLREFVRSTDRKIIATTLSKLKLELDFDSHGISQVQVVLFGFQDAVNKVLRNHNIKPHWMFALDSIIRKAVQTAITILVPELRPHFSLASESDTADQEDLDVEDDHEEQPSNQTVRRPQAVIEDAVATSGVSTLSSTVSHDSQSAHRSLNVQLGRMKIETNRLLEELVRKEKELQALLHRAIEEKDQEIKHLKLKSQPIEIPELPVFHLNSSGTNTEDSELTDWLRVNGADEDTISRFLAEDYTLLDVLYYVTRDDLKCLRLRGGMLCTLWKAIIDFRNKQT

| Compound | read-out | mode | method | tested at | measurement | result |
| --- | --- | --- | --- | --- | --- | --- |
| COc1ncccc1-c1cnn2ccc(N3CCN(C(=O)OC(C)C)CC3)nc12 | binding |  | competition with immobilised ligand | 1 µM | remaining binding | 73% |
| CC(C)(C)c1cc(C=C(C#N)C#N)cc(Br)c1O | enzyme activity | inhibitor |  | 0.5 µM | remaining activity | 100% |
| COc1cc(Nc2ncc(F)c(Nc3ccc4c(n3)NC(=O)C(C)(C)O4)n2)cc(OC)c1OC | binding |  | competition with immobilised ligand | 10 µM | inhibition | 0% |
| O=c1[nH]c2ccccc2n1C1CCN(Cc2ccc(-c3[nH]c4cc5ncnc5cc4nc3-c3ccccc3)cc2)CC1 | cell-free assay |  |  | 0.5 µM | remaining signal | 93.8% |
| Cn1cc(-c2cc(F)cc(N3CCn4c(cc5c4CCCC5)C3=O)c2CO)cc(Nc2ccc(N3CCN(C4COC4)CC3)cn2)c1=O | enzyme activity | inhibitor |  | 0.1 µM | inhibition | 2% |
| Nc1ncc(-c2nc(N3CCOCC3)nc(N3CCOCC3)n2)c(C(F)F)n1 | binding |  | competition with immobilised ligand | 10 µM | remaining binding | 92% |
| Cn1cncc1[C@@](O)(COc1ccc(C#N)cc1-c1ccc(OC(F)(F)F)cc1)c1ccc(C#N)cc1 | cell-free assay |  | competition with immobilised ligand | 1 µM | remaining binding | 91% |
| Cc1nn(C)cc1-c1nc2c(N3CCN(Cc4ccc(Cl)cc4)CC3)c(Cl)cnc2[nH]1 | binding |  | competition with immobilised ligand | 1 µM | remaining binding | 100% |
| Cn1cc(-c2cccc(N3CCc4c(sc5c4CC(C)(C)C5)C3=O)c2CO)cc(Nc2ccncn2)c1=O | enzyme activity | inhibitor |  | 1 µM | inhibition | 14% |
| N#CC1(c2ccccn2)CCN(Cc2cc(C(=O)O)c(=O)n3ccccc23)CC1 | cell-free assay |  | competition with immobilised ligand | 1 µM | remaining binding | 75% |
